From ChEMBL document CHEMBL4316597, “Design, Synthesis, and Biological Evaluation of Itaconic Acid Derivatives as Potential Anti-Influenza Agents” (J Med Chem, 2019)
Activity calls are given as the source filed them. No cut-off for these calls is given here.

How the values were obtained:
Influenza A virus [1] = test: Antiviral activity against Influenza A virus (A/WSN/33) infected in MDCK cells at 10 uM added at 6 hrs to 9 hrs post infection and measured after 9 hrs by plaque assay; type: functional, organism-based; conditions: A/WSN/1933(H1N1)
Procedure, shortened: (§1)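 MDCK monolayers exposed to compound (1 or 10 μM) over windows of −3, −1, 0, 3 or 6 to 9 h pi. A/WSN/33 adsorbed at MOI 0.1 from −1 to 0 h, then removed with a PBS wash. Supernatant taken at 9 h pi and titred by plaque assay, normalised to virus-only (100%). Average of three independent experiments.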

Influenza A virus [2] = test: Antiviral activity against Influenza A virus (A/WSN/33) infected in MDCK cells at 10 uM added at -1 hrs to 9 hrs post infection and measured after 9 hrs by plaque assay; type: functional, organism-based; conditions: A/WSN/1933(H1N1); procedure, shortened: as §1

For `C=C(CC(=O)Nc1ccc(F)cc1F)C(=O)Nc1ccc(F)cc1F`, the Activity (Influenza A virus [1]) was “inactive” and the Activity (Influenza A virus [2]) was “Active”.
